The text below walks through data of ChEMBL document CHEMBL3734757, “Discovery of novel quinoline-based mTOR inhibitors via introducing intra-molecular hydrogen bonding scaffold (iMHBS): The design, synthesis and biological evaluation” (Bioorg Med Chem, 2015).

The test system of data set [1] is MCF7. Description: cells. As to conditions: Homo sapiens, MCF7, 72 h.
Data set [2] is described as follows: cells. As to conditions: Homo sapiens, HCT-116, 72 h.
Data set [3] can be described thus: cells. As to conditions: Homo sapiens, PC-3, 72 h.
The target of data set [4] is T1, Phosphatidylinositol 4,5-bisphosphate 3-kinase catalytic subunit beta isoform (Homo sapiens, UniProt P42338). Kind of data set: Inhibition of PI3Kbeta (unknown origin) after 1 hr by ADP-Glo Luminescent assay. Summed up:
(§1)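 Purchased PI3Kβ reaction run 1 h at room temperature. An aliquot was moved to a new plate and stopped with an equal volume of ADP-Glo reagent, equilibrated 40 min. Kinase detection reagent added, shaken 1 min, equilibrated 60 min, then luminescence read. Inhibition relative to DMSO (max) and no-enzyme (min) controls; IC50 from four-parameter Hill fit.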
Target sequence in this assay (P42338 whole entry, canonical isoform): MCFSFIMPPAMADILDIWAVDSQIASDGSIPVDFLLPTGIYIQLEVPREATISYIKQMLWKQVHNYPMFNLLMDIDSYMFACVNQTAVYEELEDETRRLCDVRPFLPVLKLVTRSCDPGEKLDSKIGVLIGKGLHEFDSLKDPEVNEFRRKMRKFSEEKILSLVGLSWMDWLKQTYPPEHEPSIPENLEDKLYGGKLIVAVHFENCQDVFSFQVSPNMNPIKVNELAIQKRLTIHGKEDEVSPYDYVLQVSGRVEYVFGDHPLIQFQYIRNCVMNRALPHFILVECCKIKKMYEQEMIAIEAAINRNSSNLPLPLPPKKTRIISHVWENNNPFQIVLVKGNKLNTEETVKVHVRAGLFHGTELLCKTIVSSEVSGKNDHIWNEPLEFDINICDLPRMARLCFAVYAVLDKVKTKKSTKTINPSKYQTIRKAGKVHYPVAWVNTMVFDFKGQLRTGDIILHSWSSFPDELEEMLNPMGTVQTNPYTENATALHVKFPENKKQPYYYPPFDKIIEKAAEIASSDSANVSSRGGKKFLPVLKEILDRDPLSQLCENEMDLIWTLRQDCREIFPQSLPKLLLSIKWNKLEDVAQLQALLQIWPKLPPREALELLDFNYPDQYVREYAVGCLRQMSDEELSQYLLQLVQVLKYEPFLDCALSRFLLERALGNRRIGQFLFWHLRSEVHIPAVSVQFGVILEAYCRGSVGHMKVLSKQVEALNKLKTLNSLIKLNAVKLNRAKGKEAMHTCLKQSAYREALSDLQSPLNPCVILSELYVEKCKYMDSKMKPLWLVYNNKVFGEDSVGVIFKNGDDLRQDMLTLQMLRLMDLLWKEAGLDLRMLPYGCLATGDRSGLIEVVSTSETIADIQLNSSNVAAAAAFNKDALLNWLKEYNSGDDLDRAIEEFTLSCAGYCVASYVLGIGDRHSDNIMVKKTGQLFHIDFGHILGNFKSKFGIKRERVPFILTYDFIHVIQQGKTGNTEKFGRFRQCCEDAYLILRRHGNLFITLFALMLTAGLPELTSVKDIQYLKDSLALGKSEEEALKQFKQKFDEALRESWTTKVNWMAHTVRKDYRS
On the technique in general: ADP-Glo first removes unused ATP, then detects ADP through luciferase.

The target of data set [5] is T2, Phosphatidylinositol 4,5-bisphosphate 3-kinase catalytic subunit gamma isoform (Homo sapiens, UniProt P48736). Kind of data set: Inhibition of PI3Kgamma (unknown origin) after 1 hr by ADP-Glo Luminescent assay.
Target sequence in this assay (P48736 whole entry, canonical isoform): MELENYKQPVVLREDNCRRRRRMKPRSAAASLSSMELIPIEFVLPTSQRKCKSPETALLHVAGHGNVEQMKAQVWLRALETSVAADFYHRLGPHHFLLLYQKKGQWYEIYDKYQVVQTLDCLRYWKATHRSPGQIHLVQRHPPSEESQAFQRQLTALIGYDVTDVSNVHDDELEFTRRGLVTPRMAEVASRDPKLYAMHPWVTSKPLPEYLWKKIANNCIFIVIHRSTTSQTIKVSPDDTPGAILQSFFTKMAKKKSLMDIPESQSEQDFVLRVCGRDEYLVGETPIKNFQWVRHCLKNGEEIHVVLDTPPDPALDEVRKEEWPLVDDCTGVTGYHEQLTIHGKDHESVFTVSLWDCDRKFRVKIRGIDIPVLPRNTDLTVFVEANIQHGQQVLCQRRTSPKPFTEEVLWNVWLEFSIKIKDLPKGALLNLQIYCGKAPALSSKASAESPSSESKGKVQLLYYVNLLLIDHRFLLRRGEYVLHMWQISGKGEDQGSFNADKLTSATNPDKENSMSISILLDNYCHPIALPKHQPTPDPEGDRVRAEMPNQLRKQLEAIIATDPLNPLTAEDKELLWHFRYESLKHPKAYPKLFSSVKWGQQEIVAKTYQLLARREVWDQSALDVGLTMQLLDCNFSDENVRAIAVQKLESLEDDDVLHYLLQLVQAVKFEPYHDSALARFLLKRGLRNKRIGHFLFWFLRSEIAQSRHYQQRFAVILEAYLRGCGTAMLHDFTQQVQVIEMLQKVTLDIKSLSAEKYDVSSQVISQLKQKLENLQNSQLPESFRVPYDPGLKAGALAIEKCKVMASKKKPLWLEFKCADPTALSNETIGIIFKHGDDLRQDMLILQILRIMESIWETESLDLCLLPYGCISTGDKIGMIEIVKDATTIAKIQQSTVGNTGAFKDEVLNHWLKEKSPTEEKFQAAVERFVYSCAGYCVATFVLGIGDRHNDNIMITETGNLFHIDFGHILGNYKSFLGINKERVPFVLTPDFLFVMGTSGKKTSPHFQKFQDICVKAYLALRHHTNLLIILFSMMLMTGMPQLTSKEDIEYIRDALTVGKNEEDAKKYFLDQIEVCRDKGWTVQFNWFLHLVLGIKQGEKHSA
For data set [6], the target named is T3, Phosphatidylinositol 4,5-bisphosphate 3-kinase catalytic subunit alpha isoform (Homo sapiens, UniProt P42336). Kind of data set: Inhibition of PI3Kalpha (unknown origin) after 1 hr by Kinase-Glo Luminescent assay.
The test system of data set [7] is MCF7. Kind of data set: Inhibition of mTORC2 in human MCF7 cells assessed as downregulation of pAKT(Ser473) at 0.1 uM after 2 hrs by Western blot analysis.
Data set [8] concerns the target Serine/threonine-protein kinase mTOR (Homo sapiens, UniProt P42345). Kind of data set: Inhibition of mTOR (unknown origin) using ULight-4E-BP1 peptide as substrate after 1 hr by lance ultra assay.
The target in data set [9] is T4, Phosphatidylinositol 4,5-bisphosphate 3-kinase catalytic subunit delta isoform (Homo sapiens, UniProt O00329).
T4 sequence (O00329 whole entry): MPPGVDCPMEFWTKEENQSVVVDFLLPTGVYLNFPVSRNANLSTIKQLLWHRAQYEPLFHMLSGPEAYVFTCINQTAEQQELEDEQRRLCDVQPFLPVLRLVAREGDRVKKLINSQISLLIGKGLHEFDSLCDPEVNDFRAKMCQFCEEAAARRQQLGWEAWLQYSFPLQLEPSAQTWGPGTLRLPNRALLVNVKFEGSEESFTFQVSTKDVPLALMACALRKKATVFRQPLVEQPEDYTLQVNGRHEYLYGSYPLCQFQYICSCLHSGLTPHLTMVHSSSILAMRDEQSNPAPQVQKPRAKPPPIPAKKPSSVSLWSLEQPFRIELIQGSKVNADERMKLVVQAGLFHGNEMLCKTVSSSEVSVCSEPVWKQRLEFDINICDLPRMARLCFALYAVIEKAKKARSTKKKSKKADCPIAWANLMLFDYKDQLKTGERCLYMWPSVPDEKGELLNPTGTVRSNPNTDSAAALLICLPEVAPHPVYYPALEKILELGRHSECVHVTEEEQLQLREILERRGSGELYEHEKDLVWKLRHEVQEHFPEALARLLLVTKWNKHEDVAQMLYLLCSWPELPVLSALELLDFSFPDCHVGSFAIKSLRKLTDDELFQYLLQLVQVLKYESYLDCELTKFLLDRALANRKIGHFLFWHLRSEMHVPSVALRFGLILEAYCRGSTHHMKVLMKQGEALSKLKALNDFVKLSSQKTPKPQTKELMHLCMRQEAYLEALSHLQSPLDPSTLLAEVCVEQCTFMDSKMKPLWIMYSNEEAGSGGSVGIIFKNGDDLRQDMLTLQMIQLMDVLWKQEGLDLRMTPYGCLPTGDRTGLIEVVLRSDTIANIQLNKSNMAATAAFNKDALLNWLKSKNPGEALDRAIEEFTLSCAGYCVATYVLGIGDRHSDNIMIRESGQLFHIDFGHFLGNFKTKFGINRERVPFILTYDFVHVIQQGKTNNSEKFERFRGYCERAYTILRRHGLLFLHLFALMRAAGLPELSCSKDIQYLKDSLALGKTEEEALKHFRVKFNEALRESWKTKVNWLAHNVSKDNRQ
Kind of data set: Inhibition of PI3Kdelta (unknown origin) after 1 hr by ADP-Glo Luminescent assay.

Data set [10] relates to MCF7. Kind of data set: Inhibition of mTORC1/2 in human MCF7 cells assessed as downregulation of pAKT(Ser473) and pS6(Ser235) at 0.5 uM after 2 hrs by Western blot analysis. The data set is classed as cell-based. A general note: In western blotting, separated proteins are transferred to a membrane and probed.
Data set [11] has as its target T2, Phosphatidylinositol 4,5-bisphosphate 3-kinase catalytic subunit gamma isoform. Kind of data set: Inhibition of PI3Kgamma (unknown origin) at 1 uM after 1 hr by ADP-Glo Luminescent assay.
Target sequence in this assay (P48736 whole entry, looked up, canonical isoform): as the sequence (P48736 whole entry, canonical isoform) above
Data set [12] deals with T5, Phosphatidylinositol 4,5-bisphosphate 3-kinase catalytic subunit delta isoform (Homo sapiens) (UniProt O00329).
T5 sequence (whole entry): T4 sequence (O00329 whole entry)
Description: Inhibition of PI3Kdelta (unknown origin) at 1 uM after 1 hr by ADP-Glo Luminescent assay.

Data set [13] in a line: Metabolic stability in rat liver microsomes after 30 mins. The class given is ADME. As to conditions: read-out: Stability. A general note: Microsomes from liver hold many membrane-bound enzymes, among them those of drug oxidation.
The target in data set [14] is T3, Phosphatidylinositol 4,5-bisphosphate 3-kinase catalytic subunit alpha isoform. Kind of data set: Inhibition of PI3Kalpha (unknown origin) at 1 uM after 1 hr by Kinase-Glo Luminescent assay. Summed up: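 Purchased PI3Kα in buffer of 50 mM HEPES pH 7.5, 3 mM MgCl2, 1 mM EDTA, 100 mM NaCl, 0.03% CHAPS, 2 mM DTT; substrate PIP2 plus ATP. Reaction 1 h at room temperature, stopped with Kinase-Glo reagent, 15 min equilibration, luminescence read. Percent inhibition from no-enzyme and DMSO controls; IC50 from four-parameter Hill fit.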

Data set [15] is described as follows: Metabolic stability in simulated intestinal fluid after 45 mins. The class given is ADME. As to conditions: simulated gi fluid, 0.75 h.
The nature of data set [16]: Metabolic stability in simulated gastric fluid after 45 mins. The class given is ADME. The conditions noted are these: simulated gi fluid, 0.75 h.
Data set [17] is described as follows: Metabolic stability in human liver microsomes after 60 mins. The class given is ADME. As to conditions: read-out: Stability.
Data set [18] has as its target T1, Phosphatidylinositol 4,5-bisphosphate 3-kinase catalytic subunit beta isoform. Kind of data set: Inhibition of PI3Kbeta (unknown origin) at 1 uM after 1 hr by ADP-Glo Luminescent assay. Summed up: as §1
Target sequence in this assay (P42338 whole entry, looked up, canonical isoform): as the sequence (P42338 whole entry, canonical isoform) above
A short description of data set [19]: Metabolic stability in human liver microsomes after 30 mins. As to conditions: read-out: Stability. The class given is ADME.
Data set [20] deals with MCF7. Kind of data set: Inhibition of mTORC2 in human MCF7 cells assessed as downregulation of pAKT(Ser473) at 0.5 uM after 2 hrs by Western blot analysis. The class given is cell-based.
The next data set has as its target mTORC1 (Homo sapiens) (UniProt P42345+Q8N122+Q9BVC4). The conditions noted are these: MCF7, 0.5 uM.

Active and inactive are the calls of the source. No cut-off for these calls is given here.

T3 sequence (P42336 whole entry, canonical isoform): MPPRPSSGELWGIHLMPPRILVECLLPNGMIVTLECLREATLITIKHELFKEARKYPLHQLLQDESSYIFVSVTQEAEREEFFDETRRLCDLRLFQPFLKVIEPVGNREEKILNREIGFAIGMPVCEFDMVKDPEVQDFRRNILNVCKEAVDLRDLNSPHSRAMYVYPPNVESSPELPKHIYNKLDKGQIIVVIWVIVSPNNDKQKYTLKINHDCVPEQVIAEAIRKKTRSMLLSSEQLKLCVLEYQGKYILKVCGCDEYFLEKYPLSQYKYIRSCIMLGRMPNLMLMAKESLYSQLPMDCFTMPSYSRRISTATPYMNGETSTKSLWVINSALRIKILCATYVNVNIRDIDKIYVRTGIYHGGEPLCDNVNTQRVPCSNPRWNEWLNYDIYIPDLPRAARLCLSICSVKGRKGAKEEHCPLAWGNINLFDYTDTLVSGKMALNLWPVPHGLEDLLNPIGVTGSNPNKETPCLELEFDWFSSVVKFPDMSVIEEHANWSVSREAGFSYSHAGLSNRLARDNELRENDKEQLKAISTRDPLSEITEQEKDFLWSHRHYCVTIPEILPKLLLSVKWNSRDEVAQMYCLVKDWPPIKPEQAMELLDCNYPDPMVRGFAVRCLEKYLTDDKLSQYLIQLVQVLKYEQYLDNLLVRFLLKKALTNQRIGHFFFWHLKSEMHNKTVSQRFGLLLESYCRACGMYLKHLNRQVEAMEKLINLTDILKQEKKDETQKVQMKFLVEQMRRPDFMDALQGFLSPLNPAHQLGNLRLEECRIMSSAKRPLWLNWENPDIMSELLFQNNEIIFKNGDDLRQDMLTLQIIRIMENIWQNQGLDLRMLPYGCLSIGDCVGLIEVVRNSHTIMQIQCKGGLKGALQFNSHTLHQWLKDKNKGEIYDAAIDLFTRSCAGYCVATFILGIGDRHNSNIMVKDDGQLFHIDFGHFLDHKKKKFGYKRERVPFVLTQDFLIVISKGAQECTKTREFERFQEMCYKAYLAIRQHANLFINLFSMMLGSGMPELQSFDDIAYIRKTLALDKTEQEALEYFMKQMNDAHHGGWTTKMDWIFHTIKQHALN
Sequence of mTORC1 (Homo sapiens) (Q8N122 whole entry, looked up, other chains not shown): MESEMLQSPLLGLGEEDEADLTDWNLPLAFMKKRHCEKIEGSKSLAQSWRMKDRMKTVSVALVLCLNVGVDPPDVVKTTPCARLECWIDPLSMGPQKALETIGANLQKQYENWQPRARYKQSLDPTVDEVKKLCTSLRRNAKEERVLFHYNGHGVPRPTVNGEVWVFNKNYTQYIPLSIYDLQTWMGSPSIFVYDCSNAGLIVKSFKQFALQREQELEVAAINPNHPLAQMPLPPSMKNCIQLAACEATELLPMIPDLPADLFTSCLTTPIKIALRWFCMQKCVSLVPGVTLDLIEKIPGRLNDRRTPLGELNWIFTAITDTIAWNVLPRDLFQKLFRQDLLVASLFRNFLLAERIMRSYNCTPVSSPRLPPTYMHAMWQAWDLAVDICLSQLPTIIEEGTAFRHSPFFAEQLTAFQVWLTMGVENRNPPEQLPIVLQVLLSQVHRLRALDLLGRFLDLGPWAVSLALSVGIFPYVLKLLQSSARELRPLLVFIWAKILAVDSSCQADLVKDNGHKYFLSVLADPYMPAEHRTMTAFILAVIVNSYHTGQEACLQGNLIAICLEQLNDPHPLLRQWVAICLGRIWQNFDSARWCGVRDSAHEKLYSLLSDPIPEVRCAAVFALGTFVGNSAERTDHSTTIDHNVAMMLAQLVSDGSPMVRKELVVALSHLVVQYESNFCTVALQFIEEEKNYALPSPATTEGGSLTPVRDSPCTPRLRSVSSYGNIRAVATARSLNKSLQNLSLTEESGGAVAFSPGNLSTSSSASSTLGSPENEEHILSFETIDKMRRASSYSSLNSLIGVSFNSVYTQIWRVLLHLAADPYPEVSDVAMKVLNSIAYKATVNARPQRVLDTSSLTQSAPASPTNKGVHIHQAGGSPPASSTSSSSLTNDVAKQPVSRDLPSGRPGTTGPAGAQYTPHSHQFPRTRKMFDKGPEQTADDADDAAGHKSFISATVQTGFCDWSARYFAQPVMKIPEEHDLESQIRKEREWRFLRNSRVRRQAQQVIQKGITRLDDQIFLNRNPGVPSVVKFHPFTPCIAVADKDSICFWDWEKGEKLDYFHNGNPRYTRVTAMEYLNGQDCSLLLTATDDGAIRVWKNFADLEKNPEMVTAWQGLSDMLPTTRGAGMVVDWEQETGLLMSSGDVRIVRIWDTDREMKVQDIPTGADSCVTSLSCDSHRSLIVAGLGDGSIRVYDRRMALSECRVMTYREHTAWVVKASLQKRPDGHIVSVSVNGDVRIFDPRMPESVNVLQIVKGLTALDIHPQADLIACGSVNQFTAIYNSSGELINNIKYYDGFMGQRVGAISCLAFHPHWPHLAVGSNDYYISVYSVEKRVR
Sequence of mTORC1 (Homo sapiens) (Q9BVC4 whole entry, looked up, other chains not shown): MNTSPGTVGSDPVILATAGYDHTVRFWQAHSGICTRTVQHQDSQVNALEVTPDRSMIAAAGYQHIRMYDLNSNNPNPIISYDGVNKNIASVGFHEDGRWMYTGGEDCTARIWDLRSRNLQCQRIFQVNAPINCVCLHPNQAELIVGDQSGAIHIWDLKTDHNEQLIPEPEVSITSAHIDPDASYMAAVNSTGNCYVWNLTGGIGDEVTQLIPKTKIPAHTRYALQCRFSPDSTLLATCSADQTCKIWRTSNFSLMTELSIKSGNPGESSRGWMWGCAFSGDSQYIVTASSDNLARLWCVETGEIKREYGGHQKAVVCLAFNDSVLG

Regarding `NC(=O)c1cnc2ccc(-c3cnc4ccccc4c3)cc2c1Nc1cccc(C(F)(F)F)c1`, the IC50 with MCF7 [1] stood at 0.6 µM; in the data set “cells [2]” it was 3.17 µM; in “cells [3]”, 6.39 µM.
For `CNC(=O)c1cnc2ccc(-c3cnc4ccccc4c3)cc2c1Nc1ccc(C(C)(C)C#N)cc1` the same measures were 1.3 µM, 8.73 µM and 7.12 µM.
`CC(=O)N1CCN(c2ccc(Nc3c(C(N)=O)cnc4ccc(-c5cnc6ccccc6c5)cc34)cc2C(F)(F)F)CC1`: the IC50 is more than 5 µM in data set [4]; 0.939 µM in data set [5]; 2.43 µM in data set [6]; 0.44 µM with MCF7 [1]; 0.031 µM in [8]; more than 5 µM in [9]. The IC50 in the data set “cells [2]” was found to be 1.29 µM; in the data set “cells [3]”, 3.9 µM. The inhibition entry in the data set on MCF7 [7] and with MCF7 [10] was “Active” in each case.
Regarding `CNC(=O)c1cnc2ccc(-c3ccc(N)nc3)cc2c1Nc1ccc(C(C)(C)C#N)cc1`, the IC50 in the data set on MCF7 [1] came out at 0.49 µM; in “cells [2]”, 4.66 µM; in “cells [3]”, 1.74 µM.
The corresponding values for `CCC(=O)N1CCN(c2ccc(Nc3c(C(N)=O)cnc4ccc(-c5ccc(N)nc5)cc34)cc2C(F)(F)F)CC1` are 0.57 µM, 2.4 µM and 1.46 µM.
`Cn1nccc1-c1ccc2ncc(C(N)=O)c(Nc3ccc(C(C)(C)C#N)cc3)c2c1`: the IC50 with MCF7 [1] was 1.25 µM; in “cells [2]”, 17.3 µM; in “cells [3]”, more than 50 µM.
In the case of `Cl.NC(=O)c1cnc2ccc(-c3cnc4ccccc4c3)cc2c1Nc1ccc(N2CCNCC2)c(C(F)(F)F)c1`, the inhibition in [11] was 6.7%; in [12], 16.7%; in [14] it was 32.3%; in data set [18], 1%. For the same compound, the remaining at 0.5 h in data set [13] was 50%; in data set [19], 80%. Further, the results for the IC50 with MCF7 [1], in “cells [2]” and in the data set “cells [3]” were 0.24 µM, 0.46 µM and 0.61 µM, respectively. Further, the Stability entry in [15] and in data set [16] was “Stable” in each case. In addition, in [17], the remaining at 1 h is 73%.
For `CC(C)(C#N)c1ccc(Nc2c(C(N)=O)cnc3ccc(-c4cnc5ccccc5c4)cc23)cc1`, the figures for the inhibition in data set [11], in [14] and in [18] were -2.4%, 26.9% and 10.3%, respectively. Further, the IC50 in the data set with MCF7 [1] was determined as 0.95 µM; in data set [8], 0.033 µM; in the data set “cells [2]” it was 4.56 µM; in “cells [3]”, 2.82 µM.
Take `O=C(NC1CC1)c1cnc2ccc(-c3cnc4ccccc4c3)cc2c1Nc1ccc(N2CCNCC2)c(C(F)(F)F)c1`: in data set [8], the IC50 is more than 3 µM.
In the case of `NC(=O)c1cnc2ccc(-c3ccc(N)nc3)cc2c1Nc1cccc(C(F)(F)F)c1`, the IC50 came out at 0.41 µM with MCF7 [1], 1.83 µM in the data set “cells [2]” and 1.08 µM in the data set “cells [3]”.
The corresponding values for `Cn1nccc1-c1ccc2ncc(C(N)=O)c(Nc3ccc(N4CCN(S(C)(=O)=O)CC4)c(C(F)(F)F)c3)c2c1` are 2.69 µM, 14.7 µM and 7.08 µM.
For `COc1ccc(-c2ccc3ncc(C(N)=O)c(Nc4ccc(C(C)(C)C#N)cc4)c3c2)cn1`, the IC50 in the data set on MCF7 [1] stood at 1.58 µM; in “cells [2]” it was 2.57 µM; in the data set “cells [3]”, 1.66 µM.
For `CN1CCN(CC(=O)N2CCN(c3ccc(Nc4c(C(N)=O)cnc5ccc(-c6cnc7ccccc7c6)cc45)cc3C(F)(F)F)CC2)CC1`, the results for the IC50 in the data set on MCF7 [1], in the data set “cells [2]” and in the data set “cells [3]” were 0.44 µM, 0.97 µM and 0.99 µM, respectively.
The corresponding values for `Cn1c(=O)n(-c2ccc(C(C)(C)C#N)cc2)c2c3cc(-c4cnc5ccccc5c4)ccc3ncc21` [DACTOLISIB] are 0.05 µM, 0.2 µM and 0.21 µM.
For the compound `CS(=O)(=O)N1CCN(c2ccc(Nc3c(C(N)=O)cnc4ccc(-c5cnc6ccccc6c5)cc34)cc2C(F)(F)F)CC1`, the IC50 in the data set with MCF7 [1] stood at 0.36 µM; in the data set “cells [2]”, 1 µM; in “cells [3]”, 3.73 µM.
In the case of `CC(C)(C#N)c1ccc(Nc2c(C(N)=O)cnc3ccc(-c4ccc(N)nc4)cc23)cc1`, the figures for the IC50 with MCF7 [1], in “cells [2]” and in “cells [3]” were 0.52 µM, 0.67 µM and 0.83 µM, respectively.
For `COc1ccc(-c2ccc3ncc(C(N)=O)c(Nc4ccc(N5CCNCC5)c(C(F)(F)F)c4)c3c2)cn1` the same measures were 0.78 µM, 2.05 µM and 0.99 µM.
With `CO[C@H]1C[C@@H]2CC[C@@H](C)[C@@](O)(O2)C(=O)C(=O)N2CCCC[C@H]2C(=O)O[C@H]([C@H](C)C[C@@H]2CC[C@@H](O)[C@H](OC)C2)CC(=O)[C@H](C)/C=C(\C)[C@@H](O)[C@@H](OC)C(=O)[C@H](C)C[C@H](C)/C=C/C=C/C=C/1C`, in the data set on MCF7 [20], the inhibition result was “inactive”. At mTORC1 (Homo sapiens), the inhibition result is “Active”.

By IC50 is commonly meant the concentration that inhibits the measured activity by half. A low value points to higher potency. By inhibition is commonly meant the relative decrease from the control value, in per cent.
